From ChEMBL document CHEMBL1152833, “Synthesis of some novel N4-(naphtha[1,2-d]thiazol-2-yl)semicarbazides as potential anticonvulsants” (Eur J Med Chem, 2009)
Activity calls are given as the source filed them.

Each molecule was assayed on Mus musculus (assay: Toxicity to Swiss albino mouse assessed as mortality following tonic extension at 300 mg/kg, ip after 0.5 hrs). Details: in vivo.
Type: organism-based
Set-up: dose 300 mg/kg, route intraperitoneal

Compound	Activity
COc1cc(/C=N/NC(=O)Nc2nc3c(ccc4ccccc43)s2)cc(OC)c1	Toxic
COc1ccc(/C=N/NC(=O)Nc2nc3c(ccc4ccccc43)s2)cc1	Toxic
O=C(N/N=C/c1ccc(O)cc1)Nc1nc2c(ccc3ccccc32)s1	Toxic

The molecules below were run on Mus musculus (assay: Neurotoxicity in ip dosed Swiss albino mouse assessed as minimum drug concentration required for falling off the rotarod by half or more of mouse after 4 hrs by rotarod test). Details: in vivo.
Type: toxicity, organism-based
How it was run: (§1)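 Rotarod test in male Swiss albino mice (18–25 g) after i.p. dosing at 30, 100 and 300 mg/kg, read at 0.5 and 4 h. Mice falling within 30 s in a pre-check were excluded. Neurotoxicity was scored as the minimum dose at which half or more of the mice fell off the rod.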

Compound	Activity [mg/kg]
NC(=O)N1c2ccccc2C=Cc2ccccc21 [CARBAMAZEPINE]	300
O=C(N/N=C/c1ccc([N+](=O)[O-])cc1)Nc1nc2c(ccc3ccccc32)s1	300

The molecules below were run on Mus musculus (assay: Neurotoxicity in Swiss albino mouse at 300 mg/kg, ip after 0.5 hrs by rotarod test). Details: in vivo.
Type: toxicity, organism-based
Set-up: dose 300 mg/kg, route intraperitoneal
How it was run: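 Male Swiss albino mice (18-25 g) received the compound i.p. at 30, 100 or 300 mg/kg and were tested on the rotarod 0.5 and 4 h later. Mice were pre-checked, and any that fell off within 30 s were excluded. Neurotoxicity was scored as falling off the rod. The value is the minimum dose affecting half or more of the mice.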

Compound	Activity
COc1cc(/C=N/NC(=O)Nc2nc3c(ccc4ccccc43)s2)cc(OC)c1	Non-toxic
COc1ccc(/C=N/NC(=O)Nc2nc3c(ccc4ccccc43)s2)cc1	Non-toxic
O=C(N/N=C/c1ccc(O)cc1)Nc1nc2c(ccc3ccccc32)s1	Non-toxic

Each molecule was assayed on Mus musculus (assay: Neurotoxicity in ip dosed Swiss albino mouse assessed as minimum drug concentration required for falling off the rotarod by half or more of mouse after 0.5 hrs by rotarod test). Details: in vivo.
Type: toxicity, organism-based
How it was run: as §1

Compound	Activity [mg/kg]
NC(=O)N1c2ccccc2C=Cc2ccccc21 [CARBAMAZEPINE]	100
O=C(N/N=C/c1ccc([N+](=O)[O-])cc1)Nc1nc2c(ccc3ccccc32)s1	300

Each molecule was assayed on Mus musculus (assay: Anticonvulsant activity against pentylenetetrazole-induced seizures in Swiss albino mouse at 300 mg/kg, ip after 4 hrs by scPTZ test). Details: not given.
Type: functional, organism-based
Set-up: dose 300 mg/kg
How it was run: (§2)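 Male Swiss albino mice (18–25 g) were dosed i.p. at 30, 100 and 300 mg/kg, examined at 0.5 and 4 h. PTZ 85 mg/kg (CD97) was given and the animals were […]. Protection meant absence of any threshold convulsion, i.e. clonic spasm lasting at least 5 s. The value is the minimum dose active in half or more of the mice.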

Compound	Activity
COc1cc(/C=N/NC(=O)Nc2nc3c(ccc4ccccc43)s2)cc(OC)c1	inactive
COc1ccc(/C=N/NC(=O)Nc2nc3c(ccc4ccccc43)s2)cc1	inactive
O=C(N/N=C/c1ccc(O)cc1)Nc1nc2c(ccc3ccccc32)s1	inactive

The molecules below were run on Mus musculus (assay: Anticonvulsant activity against maximal electroshock-induced seizures in Swiss albino mouse at 300 mg/kg, ip after 4 hrs by MES test). Details: not given.
Type: functional, organism-based
Set-up: dose 300 mg/kg
How it was run: (§3)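 Male Swiss albino mice (18–25 g) received compound i.p. at 30, 100 and 300 mg/kg. MES seizures were induced after 0.5 and 4 h, with a drop of 0.9% saline placed in the eye before the electrodes went on. Protection meant abolition of the hind-limb tonic extensor component. The tabulated value is the minimum dose protecting half or more of the mice.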

Compound	Activity
COc1cc(/C=N/NC(=O)Nc2nc3c(ccc4ccccc43)s2)cc(OC)c1	inactive
COc1ccc(/C=N/NC(=O)Nc2nc3c(ccc4ccccc43)s2)cc1	inactive
O=C(N/N=C/c1ccc(O)cc1)Nc1nc2c(ccc3ccccc32)s1	inactive

What follows are molecules tested on Mus musculus (assay: Anticonvulsant activity in ip dosed Swiss albino mouse assessed as minimum drug concentration required for inhibition of maximal electroshock-induced seizure in half or more of mouse after 0.5 hrs by MES test). Details: not given.
Type: functional
How it was run: as §3

Compound	Activity [mg/kg]
NC(=O)N1c2ccccc2C=Cc2ccccc21 [CARBAMAZEPINE]	30
O=C(N/N=C/c1ccc([N+](=O)[O-])cc1)Nc1nc2c(ccc3ccccc32)s1	300

Each molecule was assayed on Mus musculus (assay: Anticonvulsant activity in ip dosed Swiss albino mouse assessed as minimum drug concentration required for inhibition of pentylenetetrazole-induced seizures in half or more of mouse after 0.5 hrs by scPTZ test). Details: not given.
Type: functional
How it was run: as §2

Compound	Activity [mg/kg]
NC(=O)N1c2ccccc2C=Cc2ccccc21 [CARBAMAZEPINE]	100
O=C(N/N=C/c1ccc([N+](=O)[O-])cc1)Nc1nc2c(ccc3ccccc32)s1	100

What follows are molecules tested on Mus musculus (assay: Neurotoxicity in Swiss albino mouse at 300 mg/kg, ip after 4 hrs by rotarod test). Details: in vivo.
Type: toxicity, organism-based
Set-up: dose 300 mg/kg, route intraperitoneal
How it was run: as §1

Compound	Activity
COc1cc(/C=N/NC(=O)Nc2nc3c(ccc4ccccc43)s2)cc(OC)c1	Non-toxic
COc1ccc(/C=N/NC(=O)Nc2nc3c(ccc4ccccc43)s2)cc1	Non-toxic
O=C(N/N=C/c1ccc(O)cc1)Nc1nc2c(ccc3ccccc32)s1	Non-toxic

Each molecule was assayed on Mus musculus (assay: Antioxidant activity against PTZ-induced decrease in superoxide dismutase activity in Swiss albino mouse brain assessed as enzyme units per mg of protein causing 50% inhibition in NBT reduction rate at 100 mg/kg, ip administered 30 mins before PTZ challenge measured after 4 hrs). Details: route intraperitoneal.
Type: functional
How it was run: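 Same mouse dosing: 100 mg/kg i.p. 30 min before PTZ 85 mg/kg, brains taken at 4 h. Total SOD was measured in the ethanol phase of an ethanol/chloroform (5:3) extract, as inhibition of NBT reduction by xanthine–xanthine oxidase. One unit gives 50% inhibition; activity is expressed per mg protein (Lowry). n=6, mean ± SEM.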

Compound	Activity
O=C(N/N=C/c1ccc([N+](=O)[O-])cc1)Nc1nc2c(ccc3ccccc32)s1	58

These molecules were tested on Mus musculus (assay: Anticonvulsant activity against maximal electroshock-induced seizures in Swiss albino mouse at 300 mg/kg, ip after 0.5 hrs by MES test). Details: not given.
Type: functional, organism-based
Set-up: dose 300 mg/kg
How it was run: as §3

Compound	Activity
COc1cc(/C=N/NC(=O)Nc2nc3c(ccc4ccccc43)s2)cc(OC)c1	inactive
COc1ccc(/C=N/NC(=O)Nc2nc3c(ccc4ccccc43)s2)cc1	inactive
O=C(N/N=C/c1ccc(O)cc1)Nc1nc2c(ccc3ccccc32)s1	inactive

Each molecule was assayed on Mus musculus (assay: Antioxidant activity against PTZ-induced lipid peroxidation in Swiss albino mouse brain assessed as malondialdehyde content per mg of protein at 100 mg/kg, ip preincubated for 30 mins before PTZ challenge measured after 4 hrs by TBARS assay). Details: route intraperitoneal.
Type: functional
How it was run: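 Mice were dosed 100 mg/kg i.p. 30 min before PTZ 85 mg/kg, and brains were homogenized after 4 h. For TBARS, homogenate supernatant was heated with SDS, acetic acid and 0.8% thiobarbituric acid at 95 °C for 1 h. The product was extracted into n-butanol/pyridine and read at 532 nm. Results are pmol MDA/mg protein, n=6, mean ± SEM.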

Compound	Activity [pmol]
O=C(N/N=C/c1ccc([N+](=O)[O-])cc1)Nc1nc2c(ccc3ccccc32)s1	309

Each molecule was assayed on Mus musculus (assay: Anticonvulsant activity in ip dosed Swiss albino mouse assessed as minimum drug concentration required for inhibition of pentylenetetrazole-induced seizures in half or more of mouse after 4 hrs by scPTZ test). Details: not given.
Type: functional
How it was run: as §2

Compound	Activity [mg/kg]
NC(=O)N1c2ccccc2C=Cc2ccccc21 [CARBAMAZEPINE]	300
O=C(N/N=C/c1ccc([N+](=O)[O-])cc1)Nc1nc2c(ccc3ccccc32)s1	300

The molecules below were run on Mus musculus (assay: Anticonvulsant activity in ip dosed Swiss albino mouse assessed as minimum drug concentration required for inhibition of maximal electroshock-induced seizure in half or more of mouse after 4 hrs by MES test). Details: not given.
Type: functional
How it was run: as §3

Compound	Activity [mg/kg]
NC(=O)N1c2ccccc2C=Cc2ccccc21 [CARBAMAZEPINE]	100
O=C(N/N=C/c1ccc([N+](=O)[O-])cc1)Nc1nc2c(ccc3ccccc32)s1	300

Each molecule was assayed on Rattus norvegicus (assay: Anticonvulsant activity against pentylenetetrazole-induced seizures in Wistar albino rat at 50 mg/kg, po after 2 hrs by scPTZ test). Details: not given.
Type: functional, organism-based
Set-up: dose 50 mg/kg
How it was run: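 Male Wistar rats (100–125 g) were given compound orally at 50 mg/kg. They were challenged with scPTZ at 70 mg/kg at 0.25, 0.5, 1.0 and 2.0 h, and seizures were watched for. Protection meant absence of clonic spasm lasting at least 5 s. The score is the number of rats protected out of four.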

Compound	Activity
O=C(N/N=C/c1ccc([N+](=O)[O-])cc1)Nc1nc2c(ccc3ccccc32)s1	inactive
